According to PMC5684856 (Pharmacology Research & Perspectives, 2017):
“Also recorded” adds a separate entry of the source.

Experiments:
[1] = test system: rat primary islets; assay: Glucose-dependent insulin secretion in rat islets; type: cell-based, Sprague-Dawley rats; settings: 1 h
[2] = test system: Goto-Kakizaki (GK) rats; assay: Oral glucose tolerance test in Goto-Kakizaki rats; type: in vivo, rat
Outline: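 Male GK rats, 9–10 weeks old, were fasted overnight and grouped (n = 9–10) by fasting glucose and body weight. Vehicle or test compound was given orally, followed by oral glucose 1 g kg−1 60 min later. Blood was taken pre-dose, at −5 min, and at 5–180 min after glucose. Plasma glucose AUC covered −5 to 180 min and insulin AUC −5 to 60 min. Dunnett's test; means + SEM.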

[3] = test system: mouse insulinoma MIN6 cells; assay: Caspase 3/7 activity in MIN6 cells; type: cell-based; settings: 72-h exposure
Outline: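 MIN6 mouse insulinoma cells were grown in DMEM with 10% heat-inactivated FBS, penicillin/streptomycin and 0.0005% 2-mercaptoethanol. Cells were exposed to test compound or palmitic acid for 72 h in 10% FBS plus 0.5% BSA. Caspase-3/7 activity was read with a homogeneous fluorogenic caspase-3/7 kit. Triplicate determinations; means + SD.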

[4] = biological target: mouse GPR40/FFAR1 (Mus musculus, UniProt Q76JU9); assay: Intracellular calcium assay; type: cell-based
Chain of mouse GPR40/FFAR1 (Q76JU9 whole entry): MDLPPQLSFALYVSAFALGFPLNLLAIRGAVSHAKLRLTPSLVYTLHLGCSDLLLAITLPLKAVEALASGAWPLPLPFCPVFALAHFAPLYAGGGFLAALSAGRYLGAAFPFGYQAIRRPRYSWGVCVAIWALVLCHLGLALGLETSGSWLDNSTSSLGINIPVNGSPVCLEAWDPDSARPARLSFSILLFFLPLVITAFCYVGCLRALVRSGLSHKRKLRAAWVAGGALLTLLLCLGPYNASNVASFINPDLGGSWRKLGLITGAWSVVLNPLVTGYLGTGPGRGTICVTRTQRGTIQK
Outline: (§1)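 CHO-DXB11 cells stably expressing human, mouse or rat GPR40/FFAR1 were grown in Ham's F-12 with 10% heat-inactivated FBS and penicillin/streptomycin in 96-well plates. Test compounds were dissolved in DMSO. Ca2+ increases were measured in duplicate (FLIPR kit, fluorescence imaging reader) and expressed as % of fasiglifam Emax. EC50 was obtained by sigmoidal curve fit; means ± SD of 6 assays.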

[5] = biological target: human GPR40/FFAR1 (Homo sapiens, UniProt O14842); assay: Intracellular calcium assay; type: cell-based
Chain of human GPR40/FFAR1 (O14842 whole entry): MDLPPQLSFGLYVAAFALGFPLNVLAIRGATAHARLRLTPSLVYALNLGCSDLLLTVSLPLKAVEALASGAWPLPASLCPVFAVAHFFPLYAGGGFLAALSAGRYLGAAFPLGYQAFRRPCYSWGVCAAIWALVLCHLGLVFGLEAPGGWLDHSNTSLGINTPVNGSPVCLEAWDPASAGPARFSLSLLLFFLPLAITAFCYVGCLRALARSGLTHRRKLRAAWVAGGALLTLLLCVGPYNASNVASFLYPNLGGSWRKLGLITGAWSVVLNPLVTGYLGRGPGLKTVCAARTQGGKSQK
Outline: as §1

[6] = test system: Sprague-Dawley rats; assay: Oral glucose tolerance test in Sprague-Dawley rats; type: in vivo, rat
Outline: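 Male Sprague-Dawley rats, 7–8 weeks old, were fasted overnight and grouped by body weight (n = 10). Vehicle or test compound was given orally 60 min before oral glucose 1 g kg−1. Blood was sampled pre-dose, at −5 min, and at 5, 15, 30, 60 and 120 min. Plasma glucose was measured enzymatically and insulin by ultrasensitive rat insulin ELISA. AUCs covered −5 to 120 min (glucose) and −5 to 60 min (insulin). Dunnett's test; means + SEM.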

[7] = Pharmacokinetic study in rats; type: in vivo, male Sprague-Dawley rats; settings: rat
Outline: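 Male Sprague-Dawley rats, 7 weeks old, received 3 mg kg−1 intravenously in N,N-dimethylacetamide/PEG400/water (4/4/2). After overnight fasting, others received 0.3, 1, 3 or 10 mg kg−1 orally as a suspension in 1% Tween 80 with 0.5% carboxymethyl cellulose. Plasma levels were analysed by noncompartmental analysis, with bioavailability from AUC. n = 3 per group; mean (SD).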

[8] = test system: Sprague-Dawley rats; assay: Effects on fasting glucose levels in Sprague-Dawley rats; type: in vivo, rat; settings: fasted Sprague-Dawley rats
[9] = biological target: T1, human GPR120/FFAR4 (Homo sapiens, UniProt Q5NUL3); assay: Intracellular calcium assay; type: cell-based
T1 sequence (Q5NUL3 1-361): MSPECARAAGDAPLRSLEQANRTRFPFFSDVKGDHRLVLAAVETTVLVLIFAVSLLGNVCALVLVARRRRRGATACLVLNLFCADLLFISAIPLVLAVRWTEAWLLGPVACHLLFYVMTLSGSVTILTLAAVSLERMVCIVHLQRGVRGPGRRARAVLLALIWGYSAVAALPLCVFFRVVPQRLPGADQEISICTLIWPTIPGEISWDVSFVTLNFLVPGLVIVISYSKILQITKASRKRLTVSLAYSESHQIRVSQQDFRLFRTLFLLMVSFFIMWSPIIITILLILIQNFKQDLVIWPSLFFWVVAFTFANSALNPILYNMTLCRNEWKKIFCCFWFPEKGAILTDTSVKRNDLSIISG
Outline: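 CHO-DXB11 cells were stably transfected with human GPR120/FFAR4 and grown in Ham's F-12 with 10% heat-inactivated FBS. Intracellular Ca2+ changes were measured in duplicate with a FLIPR calcium kit on a fluorescence imaging plate reader. Alpha-linolenic acid served as the control agonist.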

[10] = test system: Goto-Kakizaki (GK) rats; assay: Chronic 5-week treatment in Goto-Kakizaki rats; type: in vivo, rat
[11] = biological target: T2, human GPR119 (Homo sapiens, UniProt Q8TDV5); assay: cAMP reporter assay in CHO-K1 cells expressing human GPR119; type: cell-based
T2 sequence (Q8TDV5 1-335): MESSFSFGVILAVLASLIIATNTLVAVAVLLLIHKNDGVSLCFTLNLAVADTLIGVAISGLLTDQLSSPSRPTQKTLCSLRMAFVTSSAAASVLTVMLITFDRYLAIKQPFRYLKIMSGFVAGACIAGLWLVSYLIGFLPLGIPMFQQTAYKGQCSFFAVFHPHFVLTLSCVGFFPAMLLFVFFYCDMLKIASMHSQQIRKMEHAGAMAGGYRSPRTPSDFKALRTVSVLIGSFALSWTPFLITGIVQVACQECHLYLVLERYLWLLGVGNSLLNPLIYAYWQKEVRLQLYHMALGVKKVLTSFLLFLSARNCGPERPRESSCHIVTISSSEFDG
Outline: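 CHO-K1 cells stably expressing human GPR119 were co-transfected with a Cre-luciferase reporter and a renilla luciferase control. Cells were incubated with test compound for 4 h, then lysed. Firefly and renilla luciferase activities were measured in duplicate by dual-luciferase chemiluminescence. AR231453 served as the control agonist.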

[12] = biological target: GPR40/FFAR1 (Mus musculus, UniProt Q76JU9); type: cell-based
Chain of GPR40/FFAR1 (Q76JU9 whole entry): as the sequence (Q76JU9 whole entry) above
Outline: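 CHO-DXB11 cells stably expressing mouse GPR40/FFAR1 were assayed for intracellular Ca2+ increases (FLIPR calcium dye, fluorescence imaging plate reader) in the presence of 10% FBS and 0.5% BSA. Triplicate determinations; means + SD.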

[13] = biological target: T3, PPAR gamma (Homo sapiens, UniProt P37231); assay: Nuclear receptor reporter activation assay; type: cell-based
T3 sequence (P37231 1-505): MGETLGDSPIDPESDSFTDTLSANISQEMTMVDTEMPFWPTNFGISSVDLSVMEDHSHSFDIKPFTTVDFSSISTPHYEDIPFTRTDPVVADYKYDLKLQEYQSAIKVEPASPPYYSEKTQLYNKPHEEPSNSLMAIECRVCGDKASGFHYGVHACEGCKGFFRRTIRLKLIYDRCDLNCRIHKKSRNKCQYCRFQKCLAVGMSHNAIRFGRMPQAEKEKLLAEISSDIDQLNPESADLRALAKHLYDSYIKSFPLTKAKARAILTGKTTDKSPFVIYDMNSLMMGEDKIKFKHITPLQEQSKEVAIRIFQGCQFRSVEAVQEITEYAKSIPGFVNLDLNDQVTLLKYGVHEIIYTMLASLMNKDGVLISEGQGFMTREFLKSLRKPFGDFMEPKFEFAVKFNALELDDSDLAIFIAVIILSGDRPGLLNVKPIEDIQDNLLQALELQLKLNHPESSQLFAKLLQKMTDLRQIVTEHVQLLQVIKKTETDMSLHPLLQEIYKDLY

[14] = biological target: rat GPR40/FFAR1 (Rattus norvegicus, UniProt Q8K3T4); assay: Intracellular calcium assay; type: cell-based
Chain of rat GPR40/FFAR1 (Q8K3T4 whole entry): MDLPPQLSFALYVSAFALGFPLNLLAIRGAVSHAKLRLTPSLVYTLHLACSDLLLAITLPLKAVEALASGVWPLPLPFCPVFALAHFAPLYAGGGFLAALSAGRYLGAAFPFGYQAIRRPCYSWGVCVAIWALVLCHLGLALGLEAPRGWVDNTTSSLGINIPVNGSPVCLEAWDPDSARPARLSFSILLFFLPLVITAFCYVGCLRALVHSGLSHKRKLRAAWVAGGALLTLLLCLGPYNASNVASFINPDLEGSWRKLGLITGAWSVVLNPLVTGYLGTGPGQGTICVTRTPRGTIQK
Outline: as §1

[15] = test system: healthy volunteers and T2DM patients; settings: cited from earlier work
[16] = ref Tsujihata et al. 2011; Ito et al. 2013; cited from earlier work
[17] = 1 mg·kg^−1 p.o., 15 min after glucose challenge
[18] = p.o. 60 min before glucose 1 g kg^−1, vs vehicle
[19] = male, Sprague-Dawley, plasma, iv, 3 mg/kg
[20] = male, Sprague-Dawley, plasma, po, 0.3 mg/kg
[21] = male, Sprague-Dawley, plasma, po, 1 mg/kg
[22] = male, Sprague-Dawley, plasma, po, 3 mg/kg
[23] = male, Sprague-Dawley, plasma, po, 10 mg/kg

SMILES: [Cl-].[K+] [KCl, reference compound]
- insulin secretion in low glucose ([1]; KCl positive control, 2 mmol·L^−1 glucose): significantly potentiated insulin secretion
- insulin secretion in high glucose ([1]; KCl positive control, 16 mmol·L^−1 glucose): significantly potentiated insulin secretion

SMILES: Cc1cc(OCCCS(C)(=O)=O)cc(C)c1-c1cccc(COc2ccc(-c3cc(O)n[s+]3[O-])cc2)c1 [MR1704, (R)‐5‐[4‐[3‐[2,6‐Dimethyl‐4‐[3‐(methylsulphonyl)propoxy]‐phenyl]benzyloxy]phenyl]‐isothiazol‐3‐ol 1‐oxide]
- AUC of glucose levels during OGTT ([2]; 1 mg·kg^−1 p.o.): significant reduction in the AUC of glucose levels
- plasma insulin secretion during OGTT [2, 17]: significantly enhanced plasma insulin secretion
- plasma glucose excursion during OGTT [2, 18]: reduced plasma glucose excursion
- caspase 3/7 activity ([3]; even at 10 μmol·L^−1 with 0.5% BSA): did not induce caspase 3/7 activity
- EC50 [4]: 0.025 ± 0.004 µM
- EC50 [5]: 0.035 ± 0.006 µM
- AUC of glucose levels during OGTT ([6]; 1 mg·kg^−1 p.o.): significant reduction in the AUC of glucose levels
- plasma insulin secretion during OGTT [6, 17]: significantly enhanced
- plasma glucose excursion during OGTT [6, 18]: reduced plasma glucose excursion
- AUC(0-inf) [7, 19]: 8.96 µg·h/mL
- Vd [7, 19]: 0.584 L/kg
- clearance [7, 19]: 0.337 L/h/kg
- half-life [7, 19]: 1.92 h
- AUC(0-inf) [7, 20]: 0.511 µg·h/mL
- Cmax [7, 20]: 0.102 µg/mL
- Tmax [7, 20]: 0.83 h
- bioavailability [7, 20]: 57%
- half-life [7, 20]: 2.48 h
- AUC(0-inf) [7, 21]: 1.45 µg·h/mL
- Cmax [7, 21]: 0.264 µg/mL
- Tmax [7, 21]: 2.67 h
- bioavailability [7, 21]: 49%
- half-life [7, 21]: 2.1 h
- AUC(0-inf) [7, 22]: 4.71 µg·h/mL
- Cmax [7, 22]: 0.755 µg/mL
- Tmax [7, 22]: 4 h
- bioavailability [7, 22]: 53%
- half-life [7, 22]: 2.13 h
- AUC(0-inf) [7, 23]: 8.43 µg·h/mL
- Cmax [7, 23]: 1.13 µg/mL
- Tmax [7, 23]: 5.33 h
- bioavailability [7, 23]: 28%
- half-life [7, 23]: 2.08 h
- time at which plasma concentrations reached maximum values ([7]; p.o., all tested doses (0.3-10 mg·kg^−1)): 0.83 to 5.33 h
- fasting plasma glucose levels ([8]; even at 300 mg·kg^−1 p.o., 1 to 12 h after dosing): did not reduce the fasting plasma glucose levels
- hGPR120 activation (at 3 nmol·L^−1) ([9]; at 3 nmol·L^−1 as printed): 4%
- agonistic activity in GPR120/FFAR4-expressing cells ([9]; at 3 μmol·L^−1): did not show any agonistic activities
- glycated hemoglobin (HbA1c) levels, effect in words ([10]; 3 mg·kg^−1 p.o. once daily, after 5 weeks): significantly reduced glycated hemoglobin (HbA1c) levels
- pancreatic insulin content ([10]; after 5-week treatment, vs vehicle): without reducing pancreatic insulin content; also recorded: No significant difference was observed
- nonfasting glucose levels ([10]; at least 1 mg·kg^−1 p.o. once daily, 5 weeks): reduced nonfasting glucose levels
- body weight gain ([10]; once daily p.o., 5 weeks, vs vehicle-treated group): comparable body weight gain
- hGPR119 activation (at 3 nmol·L^−1) ([11]; at 3 nmol·L^−1 as printed): 1%
- agonistic activity in GPR119-expressing cells ([11]; at 3 μmol·L^−1): did not show any agonistic activities
- EC50 [12]: 0.21 µM
- PPAR gamma activation (at 3 nmol·L^−1) ([13]; at 3 nmol·L^−1 as printed): 1%
- agonistic activity in PPAR gamma-expressing cells ([13]; at 3 μmol·L^−1): did not show any agonistic activities
- insulin secretion in low glucose ([1]; MR1704 3 μmol·L^−1, 2 mmol·L^−1 glucose): but not low glucose conditions
- insulin secretion in high glucose ([1]; MR1704 3 μmol·L^−1, 16 mmol·L^−1 glucose): markedly potentiated insulin secretion in high glucose
- EC50 [14]: 0.027 ± 0.003 µM

SMILES: Cc1cc(OCCCS(C)(=O)=O)cc(C)c1-c1cccc(COc2ccc3c(c2)OC[C@H]3CC(=O)O)c1 [fasiglifam]
- glucose-lowering effect ([15]; T2DM patients, ref Burant et al. 2012, Kaku et al. 2013): glucose‐lowering effect
- hepatotoxicity (liver enzyme levels) ([15]; clinical, ref Kaku et al. 2015): increased liver enzyme levels
- clinical parameters of glucose homeostasis ([15]; healthy human adults, ref Leifke et al. 2012): did not affect clinical parameters of glucose homeostasis
- safety and tolerability ([15]; healthy volunteers, ref Naik et al. 2012): safe and well tolerated
- pancreatic toxicity [16]: does not cause pancreatic toxicity

SMILES: COc1ccc(Cl)cc1C(=O)NCCc1ccc(S(=O)(=O)NC(=O)NC2CCCCC2)cc1 [glibenclamide, reference compound]
- fasting plasma glucose levels ([8]; glibenclamide 10 mg·kg^−1 p.o.): significantly reduced the fasting plasma glucose levels

SMILES: CCCCCCCCCCCCCCCC(=O)O [palmitic acid, reference compound]
- caspase 3/7 activity ([3]; 300 μmol·L^−1 with 0.5% BSA): induced caspase 3/7 activity
- EC50 [12]: 29 µM
